In assay [1] the test system is Candida albicans. The assay can be described thus: Antimicrobial activity against Candida albicans ATCC 10231 at 1000 ug/ml. The format is functional, organism-based.
Assay [2] relates to Mycolicibacterium smegmatis. The assay can be described thus: Antimicrobial activity against Mycobacterium smegmatis ATCC 607 at 1000 ug/ml. The format is functional, organism-based.
For assay [3], the system named is Klebsiella pneumoniae. The assay can be described thus: Antimicrobial activity against Klebsiella pneumoniae ATCC 10031 at 1000 ug/ml. The format is functional, organism-based.
For assay [4], the system named is Staphylococcus aureus. The assay is described as follows: Antimicrobial activity against Staphylococcus aureus ATCC 13709 at 1000 ug/ml. The assay is classed as functional, organism-based.
For assay [5], the system named is Mycobacterium intracellulare. The assay is described as follows: Antimicrobial activity against recombinant Mycobacterium intracellular expressing pMV361 lux after 3 days by luciferase assay. The format is functional. The note with it: 72 h. In outline:
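Recombinant M. intracellulare pMV361 lux at about 5e5 cfu/mL final, in Middlebrook 7H9 broth with compound at 0.1–50 µg/mL; no-drug 1% DMSO growth controls. Incubated at 36 °C in ambient air. 100 µL culture plus 100 µL of 1 mM luciferin, read as RLU at day 0 (within 30 min) and after 3 days.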

For assay [6], the system named is Escherichia coli. The assay is described as follows: Antimicrobial activity against Escherichia coli ATCC 9637. The format is functional.
Assay [7] has as its system Klebsiella pneumoniae. The assay can be described thus: Antimicrobial activity against Klebsiella pneumoniae ATCC 10031. The format is functional.
Assay [8] concerns Salmonella enterica subsp. enterica serovar Gallinarum. The assay is described as follows: Antimicrobial activity against Salmonella gallinarum ATCC 9184. The assay is classed as functional.
Assay [9] relates to Staphylococcus aureus. The assay can be described thus: Antimicrobial activity against Staphylococcus aureus ATCC 13709. The format is functional.
Assay [10] deals with Mycolicibacterium smegmatis. The assay is described as follows: Antimicrobial activity against Mycobacterium smegmatis ATCC 607. The format is functional.
Assay [11] concerns Candida albicans. The assay can be described thus: Antimicrobial activity against Candida albicans ATCC 10231. The assay is classed as functional.
For assay [12], the system named is Pseudomonas aeruginosa. The assay can be described thus: Antimicrobial activity against Pseudomonas aeruginosa ATCC 27853. The format is functional.
The test system of assay [13] is Salmonella enterica subsp. enterica serovar Gallinarum. The assay is described as follows: Antimicrobial activity against Salmonella gallinarum ATCC 9184 at 1000 ug/ml. The format is functional, organism-based.
Assay [14] relates to Escherichia coli. The assay is described as follows: Antimicrobial activity against Escherichia coli ATCC 9637 at 1000 ug/ml. The assay is classed as functional, organism-based.
For assay [15], the system named is Pseudomonas aeruginosa. The assay is described as follows: Antimicrobial activity against Pseudomonas aeruginosa ATCC 27853 at 1000 ug/ml. The format is functional, organism-based.

Active and inactive are the calls of the source. The rule behind the calls is not given here.

`COc1ccc2c(c1OC)CN1CCc3cc4c(cc3[C@@H]1C2)OCO4` [CANADINE]: the result in [1], in assay [2], in assay [3] and in assay [4] was inactive. In addition, the MIC (as a rule, the lowest concentration that inhibits growth of the organism) in assay [5] is more than 50 µg/mL.

Consider `COc1c(O)ccc2c1C(=O)N1CCc3cc4c(cc3C1C2)OCO4` (configuration not stated), for which the outcome in [1], in assay [2], in assay [3] and in [4] was inactive. Besides, the MIC in assay [5] was more than 50 µg/mL.

For `CCCCOC(=O)[C@@]1(OC(C)=O)CC(OC(C)=O)[C@H](OC(=O)/C=C/c2ccc(OC(C)=O)c(OC)c2)[C@H](OC(C)=O)C1` (some centres not stated), the outcome in assay [1], in assay [2] and in assay [4] was inactive.

On to `CN[C@@H]1[C@H](O[C@H]2[C@H](O[C@H]3[C@H](O)[C@@H](O)[C@H](N=C(N)N)[C@@H](O)[C@@H]3N=C(N)N)O[C@@H](C)[C@]2(O)C=O)O[C@@H](CO)[C@H](O)[C@H]1O.CN[C@@H]1[C@H](O[C@H]2[C@H](O[C@H]3[C@H](O)[C@@H](O)[C@H](N=C(N)N)[C@@H](O)[C@@H]3N=C(N)N)O[C@@H](C)[C@]2(O)C=O)O[C@@H](CO)[C@H](O)[C@H]1O.O=S(=O)(O)O.O=S(=O)(O)O.O=S(=O)(O)O` [STREPTOMYCIN SULFATE], for which the MIC in assay [6] is 6.25 µg/mL; in assay [7], 1.56 µg/mL; in assay [8] it was 50 µg/mL; in [9], 6.25 µg/mL; in assay [10], 1.56 µg/mL; in [11] it was more than 100 µg/mL. Also, the MIC in assay [12] turned out to be 25 µg/mL.

Regarding `COc1ccc2c(c1OC)C(=O)N1CCc3cc4c(cc3C1C2)OCO4` (configuration not stated), the result in assay [1], in assay [2], in assay [3] and in assay [4] was inactive. The MIC in assay [5] is more than 50 µg/mL.

With `COc1ccc2c(c1OC)C(=O)O[C@@H]2C1c2cc3c(cc2CCN1C)OCO3` (some centres not stated), the result in assay [13], in assay [1], in assay [14], in [2], in [3] and in assay [4] was inactive. Further, the result in assay [15] was inactive.

In the case of `CCCCOC(=O)[C@@]1(O)CC(OC(C)=O)[C@H](OC(=O)/C=C/c2ccc(OC(C)=O)c(OC)c2)[C@H](OC(C)=O)C1` (some centres not stated), the result in assay [1], in [2] and in [4] was inactive.

On to `COc1ccc2cc3[n+](cc2c1OC)CCc1cc2c(cc1-3)OCO2.[Cl-]` [BERBERINE CHLORIDE], for which the MIC in [7] is 100 µg/mL; in [9], 50 µg/mL; in assay [10], 25 µg/mL; in assay [11], 100 µg/mL; in assay [5], 200 µg/mL.

Take `CCCCOC(=O)[C@@]1(O)CC(O)[C@H](OC(=O)/C=C/c2ccc(O)c(OC)c2)[C@H](O)C1` (some centres not stated): the result in assay [1], in assay [2] and in assay [4] was inactive.

As to `CCCCOC(=O)[C@@]1(O)CC(OC(=O)/C=C/c2ccc(OC(C)=O)c(OC)c2)[C@H](OC(C)=O)[C@H](OC(C)=O)C1` (some centres not stated), the result in assay [1], in assay [2] and in [4] was inactive.

Turning to `COc1c(OC(C)=O)ccc2c1C(=O)N1CCc3cc4c(cc3C1C2)OCO4` (configuration not stated), the result in assay [1], in assay [2], in assay [3] and in assay [4] was inactive. Besides, in [5], the MIC is more than 50 µg/mL.

As for `CCCCOC(=O)[C@@]1(O)CC(OC(=O)/C=C/c2ccc(O)c(OC)c2)[C@H](O)[C@H](O)C1` (some centres not stated), the outcome in [1], in assay [2] and in assay [4] was inactive.

Regarding `CCCCOC(=O)[C@@]1(OC(C)=O)CC(OC(=O)/C=C/c2ccc(OC(C)=O)c(OC)c2)[C@H](OC(C)=O)[C@H](OC(C)=O)C1` (some centres not stated), the outcome in assay [1], in [2] and in assay [4] was inactive.
